Active and inactive are the calls of the source. No cut-off for these calls is given here.
Columns and labels:
[1] = biological target: Glutamate receptor ionotropic, NMDA 2B (Rattus norvegicus, UniProt Q00960); test: Displacement of [3H]ifenprodil from rat brain membrane NR2B receptor
[2] = biological target: Glutamate receptor ionotropic, NMDA 2B (Rattus norvegicus) (UniProt Q00960); test: Displacement of [3H]ifenprodil from rat brain membrane NR2B receptor relative to ifenprodil
[3] = Stability in frogs Ringer buffer in presence of N-acetyl cysteine methyl ester by HPLC; type: physicochemical; conditions: frog's Ringer buffer with N-acetyl cysteine methyl ester
Procedure, shortened: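 Half-life in frog's Ringer buffer, pH 7.4, followed by HPLC peak-area decrease over time in presence of excess N-acetyl cysteine methyl ester; NACME and compound levels varied per run (mM range); reactivity also expressed in relative terms.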

[4] = Stability in frogs Ringer buffer by HPLC; type: physicochemical; conditions: frog's Ringer buffer
[5] = biological target: T1, Glutamate NMDA receptor; GRIN1/GRIN2B (Homo sapiens, UniProt Q05586+Q13224); test: Inhibition of NR1/NR2B receptor expressed in xenopus oocytes assessed as effect on L-glutamate and glycine-induced current response at 10 uM; type: cell-based; conditions: Oocyte
[6] = biological target: T1, Glutamate NMDA receptor; GRIN1/GRIN2B; test: Inhibition of NR1/NR2B receptor expressed in xenopus oocytes assessed as effect on L-glutamate and glycine-induced current response; type: cell-based, Oocyte
Procedure, shortened: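 Two-electrode voltage clamp on Xenopus oocytes expressing wild-type NR1/NR2B receptors. NMDA currents were evoked with saturating L-glutamate plus glycine. The compound was applied during an ongoing NMDA response, and the change in current amplitude it induced was measured.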

[7] = biological target: T2, Glutamate NMDA receptor; GRIN1/GRIN2A (Homo sapiens, UniProt Q05586+Q12879); test: Activity at NR1/NR2A receptor expressed in xenopus oocytes assessed as Inhibition of L-glutamate and glycine-induced current response at 100 uM; type: cell-based; conditions: Oocyte
[8] = biological target: T1, Glutamate NMDA receptor; GRIN1/GRIN2B; test: Inhibition of N-terminal domain truncated NR1/NR2B receptor expressed in xenopus oocytes assessed as effect on L-glutamate and glycine-induced current response; type: cell-based, Oocyte
[9] = biological target: T2, Glutamate NMDA receptor; GRIN1/GRIN2A; test: Activity at NR1/NR2A receptor expressed in xenopus oocytes assessed as effect on L-glutamate and glycine-induced current response; type: cell-based, Oocyte
[10] = biological target: T1, Glutamate NMDA receptor; GRIN1/GRIN2B; test: Inhibition of NR1/NR2B receptor expressed in xenopus oocytes assessed as effect on L-glutamate and glycine-induced current response relative to ifenprodil; type: cell-based; conditions: Oocyte
Procedure, shortened: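 Two-electrode voltage clamp on Xenopus oocytes expressing wild-type NR1/NR2B. Currents evoked by saturating L-glutamate plus glycine, 100 µM each; compound applied during the NMDA response and change in current size measured.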

[11] = biological target: T2, Glutamate NMDA receptor; GRIN1/GRIN2A; test: Inhibition of NR1/NR2A receptor expressed in xenopus oocytes assessed as effect on L-glutamate and glycine-induced current response; type: cell-based, Oocyte
[12] = biological target: T1, Glutamate NMDA receptor; GRIN1/GRIN2B; test: Inhibition of N-terminal domain truncated NR1/NR2B receptor expressed in xenopus oocytes assessed as effect on L-glutamate and glycine-induced current response upto 100 uM; type: cell-based; conditions: Oocyte

Glutamate receptor ionotropic, NMDA 2B, sequence (Q00960 whole entry): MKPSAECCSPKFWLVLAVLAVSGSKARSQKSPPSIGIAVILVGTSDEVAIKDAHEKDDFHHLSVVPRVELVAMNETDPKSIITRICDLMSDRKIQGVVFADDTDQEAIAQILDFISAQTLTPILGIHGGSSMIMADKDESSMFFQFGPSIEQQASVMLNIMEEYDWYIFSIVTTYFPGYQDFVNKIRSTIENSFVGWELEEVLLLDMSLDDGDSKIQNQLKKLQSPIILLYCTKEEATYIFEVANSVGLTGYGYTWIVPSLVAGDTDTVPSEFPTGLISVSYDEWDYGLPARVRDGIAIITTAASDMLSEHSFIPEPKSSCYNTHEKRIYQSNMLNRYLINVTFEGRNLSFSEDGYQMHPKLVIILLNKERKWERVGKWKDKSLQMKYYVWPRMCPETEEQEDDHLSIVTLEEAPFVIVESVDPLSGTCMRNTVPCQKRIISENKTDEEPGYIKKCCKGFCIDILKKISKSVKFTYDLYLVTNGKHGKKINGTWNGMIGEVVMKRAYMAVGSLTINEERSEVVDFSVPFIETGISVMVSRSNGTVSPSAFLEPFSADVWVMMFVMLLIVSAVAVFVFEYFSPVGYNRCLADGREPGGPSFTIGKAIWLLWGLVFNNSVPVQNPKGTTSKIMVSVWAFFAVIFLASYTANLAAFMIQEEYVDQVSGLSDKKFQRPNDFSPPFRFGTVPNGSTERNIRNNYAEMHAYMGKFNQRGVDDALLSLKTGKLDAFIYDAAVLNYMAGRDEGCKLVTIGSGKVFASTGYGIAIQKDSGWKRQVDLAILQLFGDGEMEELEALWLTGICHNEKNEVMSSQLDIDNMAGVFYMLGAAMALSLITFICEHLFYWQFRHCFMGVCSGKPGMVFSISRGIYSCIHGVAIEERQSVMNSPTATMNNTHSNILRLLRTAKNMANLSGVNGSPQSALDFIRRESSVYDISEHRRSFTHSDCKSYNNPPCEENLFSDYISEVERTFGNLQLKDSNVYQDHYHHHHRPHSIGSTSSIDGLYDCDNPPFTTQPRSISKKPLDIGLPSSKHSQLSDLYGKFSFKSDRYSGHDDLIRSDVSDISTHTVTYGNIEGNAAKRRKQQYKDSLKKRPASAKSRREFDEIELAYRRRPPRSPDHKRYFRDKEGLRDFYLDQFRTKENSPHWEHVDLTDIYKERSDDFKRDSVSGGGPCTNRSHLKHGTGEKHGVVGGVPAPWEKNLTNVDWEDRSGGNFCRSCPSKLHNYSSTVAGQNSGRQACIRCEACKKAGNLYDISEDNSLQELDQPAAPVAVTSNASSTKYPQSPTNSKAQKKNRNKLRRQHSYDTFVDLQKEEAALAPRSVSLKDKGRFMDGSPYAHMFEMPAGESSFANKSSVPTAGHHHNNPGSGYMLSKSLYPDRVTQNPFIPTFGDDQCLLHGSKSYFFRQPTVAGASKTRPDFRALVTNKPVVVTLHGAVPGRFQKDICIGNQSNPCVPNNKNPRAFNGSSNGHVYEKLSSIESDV
Glutamate receptor ionotropic, NMDA 2B (Rattus norvegicus), sequence (Q00960 27-1482 limits assumed): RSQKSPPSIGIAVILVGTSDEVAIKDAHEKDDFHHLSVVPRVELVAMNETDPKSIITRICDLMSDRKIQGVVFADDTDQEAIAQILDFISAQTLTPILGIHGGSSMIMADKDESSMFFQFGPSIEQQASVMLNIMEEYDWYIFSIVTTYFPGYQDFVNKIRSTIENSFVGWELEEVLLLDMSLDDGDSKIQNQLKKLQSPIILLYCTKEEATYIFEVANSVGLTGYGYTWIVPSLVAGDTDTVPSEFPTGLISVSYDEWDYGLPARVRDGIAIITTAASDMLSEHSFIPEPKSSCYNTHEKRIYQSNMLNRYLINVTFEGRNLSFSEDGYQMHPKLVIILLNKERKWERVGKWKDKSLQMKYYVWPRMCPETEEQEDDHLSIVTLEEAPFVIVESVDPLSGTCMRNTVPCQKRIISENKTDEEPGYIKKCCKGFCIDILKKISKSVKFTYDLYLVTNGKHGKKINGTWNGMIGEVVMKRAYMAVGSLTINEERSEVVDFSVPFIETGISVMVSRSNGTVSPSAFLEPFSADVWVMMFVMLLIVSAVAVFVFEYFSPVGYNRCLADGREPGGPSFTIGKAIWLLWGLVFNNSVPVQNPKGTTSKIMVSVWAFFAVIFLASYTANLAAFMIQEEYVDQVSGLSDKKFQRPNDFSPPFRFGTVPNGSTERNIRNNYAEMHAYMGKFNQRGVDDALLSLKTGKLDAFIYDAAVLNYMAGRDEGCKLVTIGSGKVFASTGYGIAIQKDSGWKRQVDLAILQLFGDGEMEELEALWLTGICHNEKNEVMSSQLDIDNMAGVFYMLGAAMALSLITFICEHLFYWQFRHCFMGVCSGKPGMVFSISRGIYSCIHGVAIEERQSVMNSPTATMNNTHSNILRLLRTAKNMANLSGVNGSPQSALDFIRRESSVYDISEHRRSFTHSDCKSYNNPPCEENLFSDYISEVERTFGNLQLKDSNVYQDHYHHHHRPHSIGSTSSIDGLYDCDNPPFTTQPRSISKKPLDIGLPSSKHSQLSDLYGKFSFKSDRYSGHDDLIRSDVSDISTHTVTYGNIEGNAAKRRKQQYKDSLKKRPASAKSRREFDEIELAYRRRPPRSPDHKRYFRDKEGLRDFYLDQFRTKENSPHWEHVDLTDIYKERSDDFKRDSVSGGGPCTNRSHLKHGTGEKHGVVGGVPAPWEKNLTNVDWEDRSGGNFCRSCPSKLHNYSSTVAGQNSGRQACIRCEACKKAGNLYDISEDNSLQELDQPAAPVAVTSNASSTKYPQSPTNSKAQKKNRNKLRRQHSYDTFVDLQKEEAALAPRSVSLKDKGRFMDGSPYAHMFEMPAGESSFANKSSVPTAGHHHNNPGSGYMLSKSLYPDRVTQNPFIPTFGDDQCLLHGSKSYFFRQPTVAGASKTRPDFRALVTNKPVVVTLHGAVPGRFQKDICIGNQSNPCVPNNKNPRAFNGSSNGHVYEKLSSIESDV

SMILES	Ki [1] [nM]	Ratio [2]	half-life [3] [h]	half-life [4] [h]	other results
CC(C(=O)c1ccc(N)cc1)N1CCC(Cc2ccccc2)CC1 (stereo not given)	58	1	–	–	–
CC(C(=O)c1ccc(N=C=S)cc1)N1CCC(Cc2ccccc2)CC1 (stereo not given)	679	62	0.054	20	inhibition [5]: 8%
Oc1ccc(C(O)CN2CCC(Cc3ccccc3)CC2)cc1 (stereo not given)	62	16	–	–	–
O=C(CN1CCC(Cc2ccc([N+](=O)[O-])cc2)CC1)c1ccc(O)cc1	200	18	–	–	–
CC(C(O)c1ccc(N)cc1)N1CCC(Cc2ccccc2)CC1 (racemic; threo) [listing 1 of 2 here]	300	–	–	–	–
CC(C(O)c1ccc(N)cc1)N1CCC(Cc2ccccc2)CC1 (racemic; threo) [listing 2 of 2 here]	–	27	–	–	–
CC(=O)Nc1ccc(C(=O)C(C)N2CCC(Cc3ccccc3)CC2)cc1 (stereo not given)	107	10	–	–	–
CC(C(=O)c1ccc(NC(=O)CCl)cc1)N1CCC(Cc2ccccc2)CC1 (stereo not given)	493	45	1.9	> 24	IC50 [6]: 14000 nM; inhibition [7]: 25%; IC50 [8]: 230000 nM; EC50 [9]: > 100000 nM; Ratio IC50 [10]: 130
CC(C(O)c1ccc(N)cc1)N1CCC(Cc2ccccc2)CC1 (racemic; erythro) [listing 1 of 2 here]	–	8.8	–	–	–
O=C(CN1CCC(Cc2ccccc2)CC1)c1ccc(O)cc1	141	13	–	–	–
O=C(CN1CCC(Cc2ccc(N=C=S)cc2)CC1)c1ccc(O)cc1	245	22	0.383	> 24	IC50 [6]: 16000 nM; IC50 [11]: 16000 nM; IC50 [8]: 570000 nM; EC50 [9]: > 100000 nM; Ratio IC50 [10]: 145
CC(C(O)c1ccc(N)cc1)N1CCC(Cc2ccccc2)CC1 (racemic; erythro) [listing 2 of 2 here]	97	–	–	–	–
C=C(CN1CCC(Cc2ccccc2)CC1)C(=O)c1ccc([N+](=O)[O-])cc1	248	23	1.03	5	–
C=C(CN1CCC(Cc2ccccc2)CC1)C(=O)c1ccc(OC)cc1	527	48	0.117	5	IC50 [6]: 70000 nM; inhibition [7]: 11%; Activity [12]: inactive; EC50 [9]: > 100000 nM; Ratio IC50 [10]: 640
